Assay results published in ChEMBL document CHEMBL1146236, “Antineoplastic agents. 560. Isolation and structure of kitastatin 1 from an Alaskan Kitasatospora sp” (2007).
Converted amounts (≈) assume the structure as drawn.

Tests used:
Micrococcus luteus = assay: Antibacterial activity against Micrococcus luteus Presque Isle 456; format: functional
Outline: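 Broth microdilution susceptibility test per NCCLS standards, strain Presque Isle 456. Compound reconstituted in sterile DMSO, diluted in the appropriate medium immediately before testing. MIC taken as the lowest concentration giving complete inhibition of visible growth (optically clear).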

BXPC-3 = assay: Growth inhibition of human BXPC3 cells after 48 hrs by sulforhodamine B assay; format: functional; settings: BXPC-3, 48 h
Outline: (§1)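 Cells in 5% fetal bovine serum/RPMI1640 were seeded and preincubated 24 h, then exposed to serial compound dilutions for 48 h. Plates were TCA-fixed, stained with sulforhodamine B and read by microplate reader. ED50 (concentration giving 50% reduction in net protein increase) was calculated from optical density data.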

MCF7 = assay: Growth inhibition of human MCF7 cells after 48 hrs by sulforhodamine B assay; format: functional; settings: MCF7, 48 h; outline: as §1
SF-268 = assay: Growth inhibition of human SF268 cells after 48 hrs by sulforhodamine B assay; format: functional; settings: SF-268, 48 h; outline: as §1
NCI-H460 = assay: Growth inhibition of human NCI-H460 cells after 48 hrs by sulforhodamine B assay; format: functional; settings: NCI-H460, 48 h; outline: as §1
KM-20L2 = assay: Growth inhibition of human KM20L2 cells after 48 hrs by sulforhodamine B assay; format: functional; settings: KM-20L2, 48 h; outline: as §1
DU-145 = assay: Growth inhibition of human DU145 cells after 48 hrs by sulforhodamine B assay; format: functional; settings: DU-145, 48 h; outline: as §1
P388 = assay: Growth inhibition of mouse P388 cells after 48 hrs by Coulter particle counting; settings: P388, 48 h, read-out: ED50 (the source's name)
Cryptococcus neoformans = assay: Antifungal activity against Cryptococcus neoformans ATCC 90112; format: functional
Outline: (§2)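 Broth microdilution susceptibility testing, following NCCLS reference methods (M7-A5 for bacteria, M27-A2 for yeasts). Compounds reconstituted in sterile DMSO and diluted in the appropriate medium just before testing. MIC was the lowest concentration giving complete inhibition of visible growth (optically clear).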

Enterococcus faecalis = assay: Antibacterial activity against Enterococcus faecalis ATCC 29212; format: functional; outline: as §2

MIC (Micrococcus luteus)	Compound	GI50 (BXPC-3)	GI50 (MCF7)	GI50 (SF-268)	GI50 (NCI-H460)	GI50 (KM-20L2)	GI50 (DU-145)	EC50 (P388)	MIC (Cryptococcus neoformans)	MIC (Enterococcus faecalis)
64 µg/mL (≈ 87200 nM)	CCC(C)[C@@H]1OC(=O)[C@H](C)OC(=O)[C@@H](NC(=O)c2cccc(NC=O)c2O)[C@@H](C)OC(=O)[C@H](C(C)C)OC(=O)C(C)(C)C(=O)[C@H](CC(C)C)NC1=O (stereo not given in full)	1.2 µg/mL (≈ 1640 nM)	0.64 ng/mL (≈ 0.872 nM)	16 ng/mL (≈ 21.8 nM)	0.63 ng/mL (≈ 0.859 nM)	0.58 ng/mL (≈ 0.79 nM)	< 0.1 ng/mL	0.033 µg/mL (≈ 45 nM)		
	CCC(C)[C@@H]1OC(=O)[C@H](C)OC(=O)[C@@H](NC(=O)c2cccc(N)c2O)[C@@H](C)OC(=O)[C@H](CC(C)C)OC(=O)C(C)(C)C(=O)[C@H](CC(C)C)NC1=O (stereo not given in full) [KITASTATIN]	0.0066 µg/mL (≈ 9.17 nM)	4 ng/mL (≈ 5.56 nM)	3.5 ng/mL (≈ 4.86 nM)	< 1 ng/mL	2.4 ng/mL (≈ 3.33 nM)	2.6 ng/mL (≈ 3.61 nM)	0.045 µg/mL (≈ 62.5 nM)	64 µg/mL (≈ 88900 nM)	64 µg/mL (≈ 88900 nM)
	CCC(C)[C@@H]1OC(=O)[C@H](C)OC(=O)[C@@H](NC(=O)c2cccc(NC=O)c2O)[C@@H](C)OC(=O)[C@H](CC(C)C)OC(=O)C(C)(C)C(=O)[C@H](CC(C)C)NC1=O (stereo not given in full) [RESPIRANTIN]	0.47 µg/mL (≈ 628 nM)	0.6 ng/mL (≈ 0.802 nM)	1.6 ng/mL (≈ 2.14 nM)	0.6 ng/mL (≈ 0.802 nM)	0.6 ng/mL (≈ 0.802 nM)	0.18 ng/mL (≈ 0.241 nM)	0.0037 µg/mL (≈ 4.95 nM)	2 µg/mL (≈ 2670 nM)	
